Columns and labels:
Format in all cases: functional
Acinetobacter baumannii [1] = test: Antibacterial activity against oxacillinase 24-producing Acinetobacter baumannii K55-13 clinical isolate after 24 hrs by microdilution method; conditions: K55-13, 24 h
Summary of the method: (§1)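 Broth microdilution in Mueller-Hinton broth (modified CLSI M07-A9), clinical isolates at about 1-1.2 × 10^6 cells/ml. Inoculum mixed 1:1 with serial compound dilutions; stocks made in up to 100% DMSO, final DMSO ≤1%. Incubated 24 h.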

Klebsiella pneumoniae [2] = test: Antibacterial activity against New Delhi metallo-beta-lactamase 1/oxacillinase 181-producing Klebsiella pneumoniae 50531633 clinical isolate after 24 hrs by microdilution method; conditions: Klebsiella pneumoniae, 50531633, 24 h
Summary of the method: (§2)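 Clinical isolate screen by broth microdilution with about 1-1.2 × 10^6 cells/ml and 24 h incubation. MIC is the lowest concentration with no growth. For isolate collections, MIC90 is the MIC inhibiting ≥90% of isolates. Multidrug resistance was defined as resistance to at least […] antimicrobial class.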

Pseudomonas aeruginosa [3] = test: Antibacterial activity against Verona integron-encoded metallo-beta-lactamase 2-producing Pseudomonas aeruginosa K347 clinical isolate after 24 hrs by microdilution method; conditions: K347, 24 h; summary of the method: as §2
Enterococcus sp. = test: Antibacterial activity against Enterococcus sp. clinical isolates after 24 hrs by microdilution method; summary of the method: as §2
Enterococcus faecium [4] = test: Antibacterial activity against vancomycin resistant Enterococcus faecium 50,901,530 clinical isolate after 24 hrs by microdilution method; conditions: Enterococcus faecium, 50,901,530, 24 h; summary of the method: as §1
Escherichia coli [5] = test: Antibacterial activity against imipenem 26-type carbapenemase-producing Escherichia coli 50,857,972 clinical isolate after 24 hrs by microdilution method; conditions: Escherichia coli, 50,857,972, 24 h; summary of the method: as §2
Escherichia coli [6] = test: Antibacterial activity against New Delhi metallo-beta-lactamase 1-producing Escherichia coli 50,739,822 clinical isolate after 24 hrs by microdilution method; conditions: Escherichia coli, 50,739,822, 24 h; summary of the method: as §2
Pseudomonas aeruginosa [7] = test: Antibacterial activity against New Delhi metallo-beta-lactamase 1-producing Pseudomonas aeruginosa 50,692,172 clinical isolate after 24 hrs by microdilution method; conditions: Pseudomonas aeruginosa, 50,692,172, 24 h; summary of the method: as §2
Escherichia coli [8] = test: Antibacterial activity against Escherichia coli clinical isolates after 24 hrs by microdilution method; summary of the method: as §2
Enterococcus faecium [9] = test: Antibacterial activity against vancomycin resistant Enterococcus faecium TUH50-22 clinical isolate after 24 hrs by microdilution method; conditions: TUH50-22, 24 h; summary of the method: as §1
Escherichia coli [10] = test: Antibacterial activity against Escherichia coli ATCC 25922 after 48 hrs by microdilution method; conditions: ATCC 25922, 48 h
Summary of the method: (§3)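 Broth microdilution (CLSI M07-A9, modified) in Mueller-Hinton broth; inoculum about 2.5-3 × 10^4 cells/ml mixed 1:1 with serial compound dilutions. Stock solutions in up to 100% DMSO, final DMSO ≤1%. Incubated 35 °C for 48 h.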

Staphylococcus aureus [11] = test: Antibacterial activity against Staphylococcus aureus ATCC 9144 after 48 hrs by microdilution method; conditions: ATCC 9144, 48 h; summary of the method: as §3
Enterococcus faecium [12] = test: Antibacterial activity against vancomycin resistant Enterococcus faecium K36-18 clinical isolate after 24 hrs by microdilution method; conditions: K36-18, 24 h; summary of the method: as §1
Staphylococcus aureus [13] = test: Antibacterial activity against methicillin resistant Staphylococcus aureus N315 clinical isolate after 24 hrs by microdilution method; conditions: N315, 24 h; summary of the method: as §1
Pseudomonas aeruginosa [14] = test: Antibacterial activity against Pseudomonas aeruginosa clinical isolates after 24 hrs by microdilution method; summary of the method: as §2
Escherichia coli [15] = test: Antibacterial activity against oxacillinase 48-producing Escherichia coli 50,579,417 clinical isolate after 24 hrs by microdilution method; conditions: Escherichia coli, 50,579,417, 24 h; summary of the method: as §2
Bacillus subtilis = test: Antibacterial activity against Bacillus subtilis 168 ATCC 23857 after 48 hrs by microdilution method; conditions: subsp. subtilis str. 168 ATCC 23857, 48 h; summary of the method: as §3
Enterococcus faecium [16] = test: Antibacterial activity against vancomycin resistant Enterococcus faecium 50,758,899 clinical isolate after 24 hrs by microdilution method; conditions: Enterococcus faecium, 50,758,899, 24 h; summary of the method: as §1
Staphylococcus aureus [17] = test: Antibacterial activity against methicillin resistant Staphylococcus aureus NCTC 10442 clinical isolate after 24 hrs by microdilution method; conditions: NCTC 10442, 24 h; summary of the method: as §1
Staphylococcus aureus [18] = test: Antibacterial activity against Staphylococcus aureus clinical isolates after 24 hrs by microdilution method; summary of the method: as §2
Acinetobacter baumannii [19] = test: Antibacterial activity against colistin-resistant oxacillinase 23-producing Acinetobacter baumannii K63-58 clinical isolate after 24 hrs by microdilution method; conditions: K63-58, 24 h; summary of the method: as §1
Klebsiella pneumoniae [20] = test: Antibacterial activity against Verona integron-encoded metallo-beta-lactamase 1-producing Klebsiella pneumoniae 50,667,959 clinical isolate after 24 hrs by microdilution method; conditions: Klebsiella pneumoniae, 50,667,959, 24 h; summary of the method: as §2
Pseudomonas aeruginosa [21] = test: Antibacterial activity against Verona integron-encoded metallo-beta-lactamase 4-producing Pseudomonas aeruginosa K3473 clinical isolate after 24 hrs by microdilution method; conditions: K3473, 24 h; summary of the method: as §2
Pseudomonas aeruginosa [22] = test: Antibacterial activity against imipenem 14-type carbapenemase-producing Pseudomonas aeruginosa K4424 clinical isolate after 24 hrs by microdilution method; conditions: K4424, 24 h; summary of the method: as §2
Staphylococcus aureus [23] = test: Antibacterial activity against methicillin resistant Staphylococcus aureus 85/2082 clinical isolate after 24 hrs by microdilution method; conditions: 85/2082, 24 h; summary of the method: as §1
Klebsiella pneumoniae [24] = test: Antibacterial activity against oxacillinase 245-producing Klebsiella pneumoniae 50,625,602 clinical isolate after 24 hrs by microdilution method; conditions: Klebsiella pneumoniae, 50,625,602, 24 h; summary of the method: as §2
Acinetobacter baumannii [25] = test: Antibacterial activity against oxacillinase 58-producing Acinetobacter baumannii K12-21 clinical isolate after 24 hrs by microdilution method; conditions: K12-21, 24 h; summary of the method: as §1
Enterococcus faecium [26] = test: Antibacterial activity against vancomycin resistant Enterococcus faecium 50,673,722 clinical isolate after 24 hrs by microdilution method; conditions: Enterococcus faecium, 50,673,722, 24 h; summary of the method: as §1
Acinetobacter baumannii [27] = test: Antibacterial activity against oxacillinase 23-producing Acinetobacter baumannii K47-42 clinical isolate after 24 hrs by microdilution method; conditions: K47-42, 24 h; summary of the method: as §1
[28] = tested on: Staphylococcus epidermidis; test: Antibacterial activity against methicillin resistant Staphylococcus epidermidis RP62A ATCC 35984/CCUG 31568 after 48 hrs by microdilution method; conditions: RP62A ATCC 35984/CCUG 31568, 48 h
Summary of the method: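 Broth microdilution (modified CLSI M07-A9) against the MRSE reference strain. Inoculum of about 2.5-3 × 10^4 cells/ml in Mueller-Hinton broth mixed 1:1 with serial compound dilutions; final DMSO ≤1%. Incubated 35 °C, 48 h.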

Pseudomonas aeruginosa [29] = test: Antibacterial activity against Pseudomonas aeruginosa PAO1 DSM 19880 ATCC 15692 after 48 hrs by microdilution method; conditions: PAO1 DSM 19880 ATCC 15692, 48 h; summary of the method: as §3
[30] = tested on: Staphylococcus epidermidis; test: Antibiofilm activity against Staphylococcus epidermidis RP62A ATCC 35984/CCUG 31568 incubated for 24 +/- 2 hrs by crystal violet staining based assay
Summary of the method: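 Mature S. epidermidis RP62A biofilms: filtered overnight TSB culture adjusted to 2 McFarland, diluted in TSB with 1% glucose to about 6 × 10^6 CFU/ml, grown 24 ± 2 h at 37 °C static, then PBS-washed. Compounds in 50% TSBglu added for 24 ± 2 h at 37 °C. Biomass given as % of untreated control; ≥90% eradication threshold. Compounds tested at 2x, 5x and 10x MIC, 4-8 parallels on 2-3 plates, highest and lowest values excluded.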

SMILES	MIC (Acinetobacter baumannii [1])	MIC (Klebsiella pneumoniae [2])	MIC (Pseudomonas aeruginosa [3])	MIC (Enterococcus sp.)	MIC (Enterococcus faecium [4])	MIC (Escherichia coli [5])	MIC (Escherichia coli [6])	MIC (Pseudomonas aeruginosa [7])	MIC (Escherichia coli [8])	MIC (Enterococcus faecium [9])	MIC (Escherichia coli [10])	MIC (Staphylococcus aureus [11])	MIC (Enterococcus faecium [12])	MIC (Staphylococcus aureus [13])	MIC (Pseudomonas aeruginosa [14])	MIC (Escherichia coli [15])	MIC (Bacillus subtilis)	MIC (Enterococcus faecium [16])	MIC (Staphylococcus aureus [17])	MIC (Staphylococcus aureus [18])	further results
CC(C)(C)c1cc(C(C)(C)C)cc(S(=O)(=O)Nc2cc3ccccc3cc2C(=O)NCCNC(=N)N)c1.Cl	32 mg/L	> 32 mg/L	> 64 mg/L	8 mg/L	8 mg/L	> 32 mg/L	> 32 mg/L	> 64 mg/L	8 mg/L	4 mg/L	8 mg/L	4 mg/L	8 mg/L	4 mg/L	32 to 64 mg/L	≥ 32 mg/L	4 mg/L	8 mg/L	8 mg/L	4 mg/L	MIC (Acinetobacter baumannii [19]): 32 mg/L; MIC (Klebsiella pneumoniae [20]): ≥ 32 mg/L; MIC (Pseudomonas aeruginosa [21]): ≥ 32 mg/L; MIC (Pseudomonas aeruginosa [22]): > 64 mg/L; MIC (Staphylococcus aureus [23]): 8 mg/L; MIC (Klebsiella pneumoniae [24]): ≥ 32 mg/L; MIC (Acinetobacter baumannii [25]): 32 mg/L; MIC (Enterococcus faecium [26]): 8 mg/L; MIC (Acinetobacter baumannii [27]): 32 mg/L; MIC [28]: 4 mg/L; MIC (Pseudomonas aeruginosa [29]): 32 mg/L; MBIC=>90 [30]: 40 µg/mL
CN(c1ccc(C(=O)NCCCNC(=N)N)cc1)S(=O)(=O)c1cc(C(C)(C)C)cc(C(C)(C)C)c1.Cl	≥ 32 mg/L	≥ 32 mg/L	> 32 mg/L	8 to 16 mg/L	16 mg/L	32 mg/L	≥ 32 mg/L	32 mg/L	16 mg/L	16 mg/L	16 mg/L	4 mg/L	16 mg/L	8 mg/L	8 to 16 mg/L	≥ 32 mg/L	4 mg/L	8 mg/L	8 mg/L	4 mg/L	MIC (Acinetobacter baumannii [19]): ≥ 32 mg/L; MIC (Klebsiella pneumoniae [20]): ≥ 32 mg/L; MIC (Pseudomonas aeruginosa [21]): 32 mg/L; MIC (Pseudomonas aeruginosa [22]): 32 mg/L; MIC (Staphylococcus aureus [23]): 8 mg/L; MIC (Klebsiella pneumoniae [24]): ≥ 32 mg/L; MIC (Acinetobacter baumannii [25]): ≥ 32 mg/L; MIC (Enterococcus faecium [26]): 16 mg/L; MIC (Acinetobacter baumannii [27]): 32 mg/L; MIC [28]: 4 mg/L; MIC (Pseudomonas aeruginosa [29]): 16 mg/L; MBIC=>90 [30]: 40 µg/mL

Source: ChEMBL document CHEMBL4152356, “Amphipathic sulfonamidobenzamides mimicking small antimicrobial marine natural products; investigation of antibacterial and anti-biofilm activity against antibiotic resistant clinical isolates” (Bioorg Med Chem, 2018)
